# Laboratory results from ChEMBL document CHEMBL1157465, “Design, synthesis, and biological evaluation of novel 3-aryl-4-(1H-indole-3yl)-1,5-dihydro-2H-pyrrole-2-ones as vascular endothelial growth factor receptor (VEGF-R) inhibitors” (J Med Chem, 2008).
# How the values were obtained:
# [1] = target: T1, Serine/threonine-protein kinase PLK4 (Homo sapiens, UniProt O00444); test: Inhibition of human recombinant SAK
# T1 sequence (O00444 whole entry): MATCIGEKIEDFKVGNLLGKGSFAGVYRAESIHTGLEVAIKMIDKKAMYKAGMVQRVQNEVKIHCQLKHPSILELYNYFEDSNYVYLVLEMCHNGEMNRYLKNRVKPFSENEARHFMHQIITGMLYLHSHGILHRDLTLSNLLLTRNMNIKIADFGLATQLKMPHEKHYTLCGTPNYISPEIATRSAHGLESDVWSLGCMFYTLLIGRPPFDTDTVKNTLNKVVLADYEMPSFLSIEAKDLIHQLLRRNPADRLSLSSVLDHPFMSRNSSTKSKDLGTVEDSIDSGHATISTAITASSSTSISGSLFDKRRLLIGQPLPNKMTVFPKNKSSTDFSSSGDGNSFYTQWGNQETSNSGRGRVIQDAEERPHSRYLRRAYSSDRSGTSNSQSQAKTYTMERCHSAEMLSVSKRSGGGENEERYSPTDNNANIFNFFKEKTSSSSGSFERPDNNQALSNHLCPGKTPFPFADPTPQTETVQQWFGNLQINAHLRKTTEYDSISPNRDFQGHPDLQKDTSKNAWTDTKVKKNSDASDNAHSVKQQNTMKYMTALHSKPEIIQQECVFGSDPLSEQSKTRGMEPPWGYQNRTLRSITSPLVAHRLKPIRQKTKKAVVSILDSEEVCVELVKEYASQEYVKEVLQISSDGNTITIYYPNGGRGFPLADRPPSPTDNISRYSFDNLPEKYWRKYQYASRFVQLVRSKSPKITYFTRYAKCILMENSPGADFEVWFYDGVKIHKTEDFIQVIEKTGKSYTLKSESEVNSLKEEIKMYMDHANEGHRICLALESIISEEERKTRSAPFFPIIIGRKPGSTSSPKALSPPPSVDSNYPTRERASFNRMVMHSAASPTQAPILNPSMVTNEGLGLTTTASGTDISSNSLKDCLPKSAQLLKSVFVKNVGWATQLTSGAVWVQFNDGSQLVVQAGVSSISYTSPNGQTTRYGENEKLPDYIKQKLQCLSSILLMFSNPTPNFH
# Outline: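 Human kinase expressed from cDNA in Sf9 cells (baculovirus) as GST- or His-tagged protein, affinity-purified. 10 compound concentrations, 1% DMSO final, 30 °C for 80 min. Stopped with H₃PO₄, 33P incorporation counted, IC50 derived.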
# Focal adhesion kinase 1 = Focal adhesion kinase 1 (Homo sapiens, UniProt Q05397); test: Inhibition of human recombinant FAK
# Focal adhesion kinase 1, sequence (Q05397 whole entry): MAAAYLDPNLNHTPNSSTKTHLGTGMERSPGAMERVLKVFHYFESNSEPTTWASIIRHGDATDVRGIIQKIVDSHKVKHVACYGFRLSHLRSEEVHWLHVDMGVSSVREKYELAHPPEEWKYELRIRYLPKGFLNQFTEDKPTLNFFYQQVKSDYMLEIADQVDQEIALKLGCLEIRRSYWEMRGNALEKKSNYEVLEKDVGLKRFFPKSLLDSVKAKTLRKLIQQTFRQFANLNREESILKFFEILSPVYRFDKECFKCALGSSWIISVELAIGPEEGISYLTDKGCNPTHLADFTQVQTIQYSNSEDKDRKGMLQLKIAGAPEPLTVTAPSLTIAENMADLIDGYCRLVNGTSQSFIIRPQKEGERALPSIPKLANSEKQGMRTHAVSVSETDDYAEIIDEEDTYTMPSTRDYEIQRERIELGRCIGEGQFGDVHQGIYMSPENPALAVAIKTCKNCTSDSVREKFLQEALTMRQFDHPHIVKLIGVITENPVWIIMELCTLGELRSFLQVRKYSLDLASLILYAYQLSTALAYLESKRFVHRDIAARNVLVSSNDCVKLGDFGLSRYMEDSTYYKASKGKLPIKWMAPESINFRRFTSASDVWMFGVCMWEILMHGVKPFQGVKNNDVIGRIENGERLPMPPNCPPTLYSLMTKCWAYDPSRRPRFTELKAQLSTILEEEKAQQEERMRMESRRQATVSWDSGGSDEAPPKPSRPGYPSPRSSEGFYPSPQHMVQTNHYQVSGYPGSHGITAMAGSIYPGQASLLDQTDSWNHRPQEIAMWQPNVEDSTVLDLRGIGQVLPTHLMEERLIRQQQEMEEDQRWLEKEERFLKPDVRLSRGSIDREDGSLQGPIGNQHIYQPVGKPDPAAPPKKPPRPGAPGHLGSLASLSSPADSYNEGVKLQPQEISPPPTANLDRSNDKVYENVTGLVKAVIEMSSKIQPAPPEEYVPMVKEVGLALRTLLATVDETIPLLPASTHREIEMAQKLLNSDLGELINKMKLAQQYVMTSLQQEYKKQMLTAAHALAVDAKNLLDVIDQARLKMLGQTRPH
# [2] = target: Vascular endothelial growth factor receptor 3 (Homo sapiens, UniProt P35916); test: Inhibition of human recombinant VEGFR3
# Vascular endothelial growth factor receptor 3, sequence (P35916 whole entry, the tested form may be a part): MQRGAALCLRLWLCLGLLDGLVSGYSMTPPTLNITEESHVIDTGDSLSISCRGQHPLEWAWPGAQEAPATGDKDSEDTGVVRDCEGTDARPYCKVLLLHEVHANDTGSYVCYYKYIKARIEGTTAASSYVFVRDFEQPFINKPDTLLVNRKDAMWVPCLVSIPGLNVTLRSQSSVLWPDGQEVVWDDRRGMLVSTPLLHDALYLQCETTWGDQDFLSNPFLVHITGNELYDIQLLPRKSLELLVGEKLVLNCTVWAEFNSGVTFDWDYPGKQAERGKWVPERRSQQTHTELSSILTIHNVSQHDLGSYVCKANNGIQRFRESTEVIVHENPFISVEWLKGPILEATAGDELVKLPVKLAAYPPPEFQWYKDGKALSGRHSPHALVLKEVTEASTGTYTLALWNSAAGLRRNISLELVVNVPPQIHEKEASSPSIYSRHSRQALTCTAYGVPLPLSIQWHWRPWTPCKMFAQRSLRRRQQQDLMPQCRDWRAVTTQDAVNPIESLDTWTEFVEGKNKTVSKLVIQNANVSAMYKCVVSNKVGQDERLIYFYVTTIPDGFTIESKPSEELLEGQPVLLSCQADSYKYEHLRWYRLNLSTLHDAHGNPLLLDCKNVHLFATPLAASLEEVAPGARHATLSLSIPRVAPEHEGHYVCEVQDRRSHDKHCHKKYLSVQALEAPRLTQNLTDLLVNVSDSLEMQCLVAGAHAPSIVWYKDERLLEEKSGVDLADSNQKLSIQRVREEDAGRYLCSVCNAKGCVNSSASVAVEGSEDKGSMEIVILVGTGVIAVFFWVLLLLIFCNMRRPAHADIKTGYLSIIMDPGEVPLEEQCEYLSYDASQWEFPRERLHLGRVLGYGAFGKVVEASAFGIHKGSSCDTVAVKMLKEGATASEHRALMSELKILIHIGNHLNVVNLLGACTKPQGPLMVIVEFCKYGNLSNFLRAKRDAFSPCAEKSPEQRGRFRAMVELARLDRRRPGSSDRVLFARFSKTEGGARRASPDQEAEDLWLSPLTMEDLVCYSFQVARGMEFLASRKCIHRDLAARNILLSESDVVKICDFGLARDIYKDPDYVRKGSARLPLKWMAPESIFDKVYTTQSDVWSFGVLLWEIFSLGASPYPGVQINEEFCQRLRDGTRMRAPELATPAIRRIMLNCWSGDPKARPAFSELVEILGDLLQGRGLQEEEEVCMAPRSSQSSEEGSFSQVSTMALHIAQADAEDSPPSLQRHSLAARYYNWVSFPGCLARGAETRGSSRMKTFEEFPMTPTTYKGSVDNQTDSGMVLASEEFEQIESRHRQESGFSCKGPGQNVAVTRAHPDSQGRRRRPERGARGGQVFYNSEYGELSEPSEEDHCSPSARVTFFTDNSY
# Outline: (§1)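 Recombinant human tyrosine kinases (EPHB4, TIE2, VEGF-R2, VEGF-R3), expressed in Sf9 insect cells as GST- or His-fusions, with poly(Glu,Tyr) 4:1 as substrate. Conditions: 1 µM [γ-33P]ATP, pH 7.5 HEPES buffer with Mg/Mn, DTT and vanadate, 30 °C for 80 min, 1% DMSO. Ten concentrations were tested and IC50 came from scintillation counting of incorporated 33P.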
# [3] = target: Vascular endothelial growth factor receptor 2 (Homo sapiens, UniProt P35968); test: Inhibition of human recombinant VEGFR2; outline: as §1
# Vascular endothelial growth factor receptor 2, sequence (P35968 whole entry): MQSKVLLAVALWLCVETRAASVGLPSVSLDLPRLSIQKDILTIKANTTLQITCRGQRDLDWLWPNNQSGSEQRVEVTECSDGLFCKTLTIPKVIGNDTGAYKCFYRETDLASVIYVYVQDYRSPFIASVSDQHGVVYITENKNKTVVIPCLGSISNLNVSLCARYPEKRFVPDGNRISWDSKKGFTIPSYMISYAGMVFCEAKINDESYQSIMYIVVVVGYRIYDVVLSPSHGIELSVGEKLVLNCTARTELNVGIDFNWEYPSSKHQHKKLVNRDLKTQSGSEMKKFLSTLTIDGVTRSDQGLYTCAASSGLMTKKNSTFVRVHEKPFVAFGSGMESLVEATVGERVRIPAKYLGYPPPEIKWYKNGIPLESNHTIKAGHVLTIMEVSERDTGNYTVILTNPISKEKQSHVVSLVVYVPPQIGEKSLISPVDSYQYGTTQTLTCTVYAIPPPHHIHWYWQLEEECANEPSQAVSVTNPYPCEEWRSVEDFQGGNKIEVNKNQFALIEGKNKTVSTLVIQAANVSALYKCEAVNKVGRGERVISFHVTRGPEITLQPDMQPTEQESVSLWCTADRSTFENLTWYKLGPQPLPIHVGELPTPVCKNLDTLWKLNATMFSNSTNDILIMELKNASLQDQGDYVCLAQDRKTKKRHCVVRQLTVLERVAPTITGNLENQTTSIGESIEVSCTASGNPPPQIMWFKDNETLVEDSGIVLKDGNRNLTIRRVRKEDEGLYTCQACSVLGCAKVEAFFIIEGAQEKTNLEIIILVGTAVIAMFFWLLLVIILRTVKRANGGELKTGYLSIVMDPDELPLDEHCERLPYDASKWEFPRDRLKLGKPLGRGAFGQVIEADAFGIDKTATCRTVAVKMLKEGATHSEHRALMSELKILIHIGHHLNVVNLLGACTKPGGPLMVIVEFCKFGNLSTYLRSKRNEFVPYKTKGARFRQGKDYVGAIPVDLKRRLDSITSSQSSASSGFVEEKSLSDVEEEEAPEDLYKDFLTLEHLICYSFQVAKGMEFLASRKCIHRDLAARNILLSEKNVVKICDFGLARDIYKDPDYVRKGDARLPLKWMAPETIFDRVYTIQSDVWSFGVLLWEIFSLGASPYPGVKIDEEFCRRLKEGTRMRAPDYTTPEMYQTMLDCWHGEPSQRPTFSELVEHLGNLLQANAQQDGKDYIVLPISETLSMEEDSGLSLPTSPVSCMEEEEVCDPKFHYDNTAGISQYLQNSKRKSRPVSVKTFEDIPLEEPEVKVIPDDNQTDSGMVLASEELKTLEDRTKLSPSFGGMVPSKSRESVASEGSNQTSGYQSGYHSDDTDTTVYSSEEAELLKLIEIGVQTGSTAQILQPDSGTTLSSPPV
# Aurora kinase A = target: T2, Aurora kinase A (Homo sapiens, UniProt O14965); test: Inhibition of human recombinant Aurora A
# T2 sequence (O14965 whole entry): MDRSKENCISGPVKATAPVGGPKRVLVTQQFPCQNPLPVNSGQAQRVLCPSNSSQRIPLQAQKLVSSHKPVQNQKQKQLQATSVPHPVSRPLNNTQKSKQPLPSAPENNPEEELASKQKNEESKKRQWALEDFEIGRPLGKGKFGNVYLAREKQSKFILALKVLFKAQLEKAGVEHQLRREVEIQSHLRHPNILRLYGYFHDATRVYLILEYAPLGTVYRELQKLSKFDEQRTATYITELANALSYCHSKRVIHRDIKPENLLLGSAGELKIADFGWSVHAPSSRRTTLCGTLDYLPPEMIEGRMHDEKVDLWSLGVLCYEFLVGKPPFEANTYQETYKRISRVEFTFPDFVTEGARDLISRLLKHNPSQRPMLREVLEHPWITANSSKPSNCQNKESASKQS
# Outline: (§2)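 Aurora-A or Aurora-B, human cDNA expressed in Sf9 cells as tagged recombinant protein, phosphorylating Tetra(LRRWSLG). Reactions used 60 mM HEPES pH 7.5, Mg2+/Mn2+ (3 mM each), 1.2 mM DTT, vanadate and 1 µM [γ-33P]ATP, ran 80 min at 30 °C and were stopped with 2% H3PO4.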
# [4] = target: Proto-oncogene tyrosine-protein kinase Src (Homo sapiens, UniProt P12931); test: Inhibition of human recombinant SRC
# Proto-oncogene tyrosine-protein kinase Src, sequence (P12931 2-536 limits assumed): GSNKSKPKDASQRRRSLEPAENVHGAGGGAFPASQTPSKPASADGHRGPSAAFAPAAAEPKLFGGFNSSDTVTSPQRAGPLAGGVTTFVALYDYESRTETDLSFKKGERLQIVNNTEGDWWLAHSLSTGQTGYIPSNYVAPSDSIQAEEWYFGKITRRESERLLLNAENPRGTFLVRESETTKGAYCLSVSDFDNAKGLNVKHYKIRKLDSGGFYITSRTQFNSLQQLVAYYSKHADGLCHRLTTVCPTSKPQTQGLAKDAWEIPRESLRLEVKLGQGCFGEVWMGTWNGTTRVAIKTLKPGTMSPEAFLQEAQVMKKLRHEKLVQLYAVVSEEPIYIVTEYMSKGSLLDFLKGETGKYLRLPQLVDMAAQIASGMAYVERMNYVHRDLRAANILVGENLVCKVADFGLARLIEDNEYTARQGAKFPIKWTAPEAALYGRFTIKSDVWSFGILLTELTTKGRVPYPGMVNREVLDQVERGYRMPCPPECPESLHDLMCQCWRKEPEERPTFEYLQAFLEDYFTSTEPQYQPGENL
# Outline: (§3)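 Human kinases expressed in Sf9 cells via baculovirus as GST or His fusions and affinity purified. 33PanQinase assay in 60 mM HEPES-NaOH pH 7.5, 3 mM MgCl2, 3 mM MnCl2, 3 µM orthovanadate, 1.2 mM DTT, 1 µM [γ-33P]ATP, 1% DMSO; 30 °C, 80 min. Substrates: poly(Glu,Tyr) 4:1 for ERBB2, IGF1-R and SRC; poly(Ala,Glu,Lys,Tyr) 6:2:5:1 for FLT3. IC50 from 10 concentrations by scintillation counting.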
# Angiopoietin-1 receptor = Angiopoietin-1 receptor (Homo sapiens, UniProt Q02763); test: Inhibition of human recombinant TIE2; outline: as §1
# [5] = target: T3, Receptor-type tyrosine-protein kinase FLT3 (Homo sapiens, UniProt P36888); test: Inhibition of human recombinant FLT3; outline: as §3
# T3 sequence (P36888 whole entry): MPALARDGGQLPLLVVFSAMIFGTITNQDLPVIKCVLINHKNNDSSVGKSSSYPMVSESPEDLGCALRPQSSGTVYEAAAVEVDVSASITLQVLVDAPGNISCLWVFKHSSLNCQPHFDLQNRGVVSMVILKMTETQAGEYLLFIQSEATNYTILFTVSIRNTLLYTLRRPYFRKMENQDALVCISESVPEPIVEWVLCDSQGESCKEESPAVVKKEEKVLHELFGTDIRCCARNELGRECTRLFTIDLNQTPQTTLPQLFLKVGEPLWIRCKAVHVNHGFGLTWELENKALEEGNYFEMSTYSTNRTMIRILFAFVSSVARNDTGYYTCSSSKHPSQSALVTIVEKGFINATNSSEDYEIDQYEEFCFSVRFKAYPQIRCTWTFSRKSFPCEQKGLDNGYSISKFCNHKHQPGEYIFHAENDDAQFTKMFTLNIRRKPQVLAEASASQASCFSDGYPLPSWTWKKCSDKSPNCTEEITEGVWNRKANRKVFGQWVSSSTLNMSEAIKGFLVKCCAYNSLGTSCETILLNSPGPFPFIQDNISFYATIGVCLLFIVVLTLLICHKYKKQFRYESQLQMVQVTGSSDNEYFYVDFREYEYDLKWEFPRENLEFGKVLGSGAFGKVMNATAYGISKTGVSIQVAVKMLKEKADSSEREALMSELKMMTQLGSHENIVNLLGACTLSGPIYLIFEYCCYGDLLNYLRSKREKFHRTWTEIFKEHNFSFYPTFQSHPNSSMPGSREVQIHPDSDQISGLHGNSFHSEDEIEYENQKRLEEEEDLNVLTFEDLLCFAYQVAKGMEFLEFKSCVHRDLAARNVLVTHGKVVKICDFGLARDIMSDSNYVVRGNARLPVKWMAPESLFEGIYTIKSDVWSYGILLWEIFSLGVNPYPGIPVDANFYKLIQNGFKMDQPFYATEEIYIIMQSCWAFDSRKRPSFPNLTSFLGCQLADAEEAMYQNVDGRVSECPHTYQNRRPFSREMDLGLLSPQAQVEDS
# [6] = target: Cyclin-dependent kinase 4/cyclin D1 (Homo sapiens, UniProt P11802); test: Inhibition of human recombinant CDK4/cyclin D1; assay type: protein-complex assay
# Cyclin-dependent kinase 4/cyclin D1, sequence (P11802 whole entry): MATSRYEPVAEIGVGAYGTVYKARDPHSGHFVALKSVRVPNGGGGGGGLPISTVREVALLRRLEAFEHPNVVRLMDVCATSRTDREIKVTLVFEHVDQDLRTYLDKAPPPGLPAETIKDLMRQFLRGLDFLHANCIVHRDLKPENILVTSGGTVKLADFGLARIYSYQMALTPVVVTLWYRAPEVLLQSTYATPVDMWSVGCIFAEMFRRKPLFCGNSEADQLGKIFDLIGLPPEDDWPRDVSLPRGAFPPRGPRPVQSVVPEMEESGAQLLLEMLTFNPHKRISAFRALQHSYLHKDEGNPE
# Cyclin-dependent kinase 4/cyclin D1, sequence (P24385 whole entry, further chain): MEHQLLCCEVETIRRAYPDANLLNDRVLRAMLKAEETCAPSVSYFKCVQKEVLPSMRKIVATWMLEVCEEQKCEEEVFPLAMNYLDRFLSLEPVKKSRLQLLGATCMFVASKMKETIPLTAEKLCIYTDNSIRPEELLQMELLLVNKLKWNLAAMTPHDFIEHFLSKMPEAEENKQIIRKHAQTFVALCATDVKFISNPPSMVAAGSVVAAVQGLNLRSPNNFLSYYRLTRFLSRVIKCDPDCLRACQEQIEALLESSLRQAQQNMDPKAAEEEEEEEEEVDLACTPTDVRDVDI
# Outline: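 CDK4/CycD1 (human, baculovirus/Sf9, affinity-purified) with Rb-CTF as substrate. The radiometric FlashPlate assay held 1 µM [γ-33P]ATP in HEPES-NaOH pH 7.5 with 3 mM MgCl2 and 3 mM MnCl2.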
# Homo sapiens [7] = species: Homo sapiens; test: Antiangiogenic activity in VEGF-induced HLMEC assessed as sprouts per bead at 1.3 uM after 24 hrs by sprouting assay; assay type: functional
# Outline: (§4)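 HLMEC seeded on cytodex-3 microcarrier beads and embedded in 3D fibrinogen gel with 20 ng/mL VEGF plus compound at a final 1.3 or 2.6 µM (from 1 mM DMSO stock). Gel polymerised with 0.65 U/mL thrombin and overlaid with MCDB131, 5% FCS, 5% human serum and 200 U/mL Trasylol. Negative control: gel without growth factors. After 24 h, fixed in 1% PFA; sprouts per 50 beads counted microscopically. Triplicates per condition, n = 9 experiments.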
# [8] = target: Cyclin-dependent kinase 2 (Homo sapiens, UniProt P24941); test: Inhibition of human recombinant CDK2/cyclin A
# Outline: (§5)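 Human kinases expressed in Sf9 cells by baculovirus as GST or His fusions and affinity purified. Radiometric 33PanQinase assay: 60 mM HEPES-NaOH pH 7.5, 3 mM MgCl2, 3 mM MnCl2, 3 µM orthovanadate, 1.2 mM DTT, 1 µM [γ-33P]ATP, 50-400 ng enzyme, 1% DMSO; 30 °C, 80 min. Substrates: B-Raf-VE, MEK1 KM; CDK2/CycA, histone H1; CK2-A1, casein; COT, autophosphorylation. IC50 from 10 concentrations; 33Pi incorporation by scintillation.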
# Aurora kinase B = Aurora kinase B (Homo sapiens, UniProt Q96GD4); test: Inhibition of human recombinant Aurora B; outline: as §2
# [9] = target: Receptor tyrosine-protein kinase erbB-2 (Homo sapiens, UniProt P04626); test: Inhibition of human recombinant ERBB2; outline: as §3
# Insulin receptor = Insulin receptor (Homo sapiens, UniProt P06213); test: Inhibition of human recombinant INS-R
# [10] = target: Mitogen-activated protein kinase kinase kinase 8 (Homo sapiens, UniProt P41279); test: Inhibition of human recombinant COT; outline: as §5
# Homo sapiens [11] = species: Homo sapiens; test: Induction of apoptosis in HDMEC assessed as cleaved caspase 3 at 1.3 uM after 24 hrs; assay type: functional
# Outline: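 HDMEC incubated 24 h with compound. Adherent cells and supernatant harvested together, stained with an antibody to cleaved caspase-3, and analysed by FACS as percent apoptotic cells. Three independent repeats.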
# Homo sapiens [12] = species: Homo sapiens; test: Antiangiogenic activity in VEGF-induced HLMEC assessed as number of sprouts per bead at 2.6 uM after 24 hrs by sprouting assay; assay type: functional; outline: as §4
# [13] = target: T4, NUAK family SNF1-like kinase 1 (Homo sapiens, UniProt O60285); test: Inhibition of human recombinant ARK5
# T4 sequence (O60285 whole entry): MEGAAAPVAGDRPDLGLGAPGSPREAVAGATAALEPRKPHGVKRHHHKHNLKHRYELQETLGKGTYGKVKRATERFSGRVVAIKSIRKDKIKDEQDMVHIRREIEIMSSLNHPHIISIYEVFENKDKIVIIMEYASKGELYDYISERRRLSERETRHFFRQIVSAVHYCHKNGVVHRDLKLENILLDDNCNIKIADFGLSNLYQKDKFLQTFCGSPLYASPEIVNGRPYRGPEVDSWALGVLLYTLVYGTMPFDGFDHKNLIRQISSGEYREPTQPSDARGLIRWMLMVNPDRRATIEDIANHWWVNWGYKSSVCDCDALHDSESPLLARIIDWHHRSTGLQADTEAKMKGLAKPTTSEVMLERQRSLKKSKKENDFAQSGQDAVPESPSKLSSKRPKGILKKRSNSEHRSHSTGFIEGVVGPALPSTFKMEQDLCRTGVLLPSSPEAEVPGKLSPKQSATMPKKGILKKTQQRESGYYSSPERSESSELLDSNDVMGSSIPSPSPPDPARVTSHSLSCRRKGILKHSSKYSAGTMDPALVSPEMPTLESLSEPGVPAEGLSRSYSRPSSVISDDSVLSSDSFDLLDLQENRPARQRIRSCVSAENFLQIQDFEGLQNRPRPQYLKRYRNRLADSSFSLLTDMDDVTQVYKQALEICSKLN
# Outline: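 Human ARK5 made in Sf9 cells by baculovirus (GST- or His-tagged, affinity-purified) and read by autophosphorylation in a 33PanQinase radiometric assay. Buffer: 60 mM HEPES-NaOH pH 7.5, 3 mM MgCl2, 3 mM MnCl2, 3 µM orthovanadate, 1.2 mM DTT, PEG20000 and 1 µM [γ-33P]ATP.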
SMILES,IC50 [1] [µM],IC50 (Focal adhesion kinase 1) [µM],IC50 [2] [µM],IC50 [3] [µM],IC50 (Aurora kinase A) [µM],IC50 [4] [µM],IC50 (Angiopoietin-1 receptor) [µM],IC50 [5] [µM],inhibition (Homo sapiens [7]) [%],further results
COc1cc(C2=C(c3cn(COC(C)C)c4ccccc34)CNC2=O)cc(OC)c1OC,44,27,5.3,5.2,33,29,11,,,
COc1cc(C2=C(c3c[nH]c4ccccc34)C(O)NC2=O)cc(OC)c1OC (stereo not given),,,3.4,5.9,,,,44,,
CCOCn1cc(C2=C(c3cc(OC)c(OC)c(OC)c3)C(=O)NC2)c2ccccc21,35,28,3.6,5.3,29,40,24,,,
COc1cc(C2=C(c3c[nH]c4ccccc34)C(=O)NC2=O)cc(OC)c1OC [MALEIMIDE],,,,,,,,,81,Activity (Homo sapiens [11]): 22.4%; Activity (Homo sapiens [12]): 0.48
COc1cc(C2=C(c3cn(CC4COC(C)(C)O4)c4ccccc34)CNC2=O)cc(OC)c1OC (stereo not given),23,,3.2,8,,,31,,,

# Further lines, with some results ahead:
IC50 [1] [µM],IC50 (Focal adhesion kinase 1) [µM],IC50 [2] [µM],IC50 [3] [µM],IC50 (Aurora kinase A) [µM],IC50 [4] [µM],IC50 (Angiopoietin-1 receptor) [µM],IC50 [5] [µM],SMILES,inhibition (Homo sapiens [7]) [%],further results
9,43,2.5,1.5,6.5,,1.7,,COc1cc(C2=C(c3cn(COc4ccccc4)c4ccccc34)CNC2=O)cc(OC)c1OC,41,IC50 [6]: 44 µM; IC50 [8]: 20 µM; IC50 (Aurora kinase B): 20 µM; IC50 [9]: 37 µM; IC50 (Insulin receptor): 44 µM; IC50 [10]: 40 µM
46,,18,31,,39,48,14,COc1ccc(C2=C(c3cn(C)c4ccccc34)C(=O)NC2)cc1,,IC50 [13]: 3.6 µM
,35,3.2,2.3,,,25,25,COCn1cc(C2=C(c3cc(OC)c(OC)c(OC)c3)C(=O)NC2)c2ccccc21,42,
